Results on nine compounds are retold here after ChEMBL document CHEMBL1250508, “Synthesis and cytotoxic potency of novel tris(1-alkylindol-3-yl)methylium salts: role of N-alkyl substituents” (Bioorg Med Chem, 2010).

The test system of series [1] is K562. Nature of the series: Cytotoxicity against human K562 cells after 72 hrs by MTT assay. In kind it is functional, cell-based. Conditions: K562, 72 h. A digest of the protocol:
(§1)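 Tumour lines were grown in DMEM with 5% fetal calf serum, 2 mM L-glutamine, penicillin and streptomycin at 37 °C, 5% CO2, and used in log phase. 5×10^3 cells per well were exposed to serial concentrations (each in triplicate; 10 mM DMSO stocks diluted in water) or 0.1% DMSO for 72 h. MTT was added for 2 h, formazan dissolved in DMSO, and A540 read. IC50 was taken at 50% viability versus vehicle.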

Series [2] deals with HCT-116. Nature of the series: Cytotoxicity against human HCT116 cells after 72 hrs by MTT assay. It is filed as functional, cell-based. Conditions: HCT-116, 72 h. A digest of the protocol:
as §1

The test system of series [3] is Fem-X. The series is described as follows: Cytotoxicity against human Fem-X cells after 72 hrs by MTT assay. In kind it is functional, cell-based. The procedure, abridged:
as §1

The test system of series [4] is HCT-116. The series is described as follows: Induction of apoptosis in human HCT116 cells assessed as internucleosomal DNA fragmentation at 1 uM after 24 to 48 hrs by agarose gel by electrophoresis. It is filed as functional, cell-based. A digest of the protocol:
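HCT116 cells were seeded at 5×10^4 per well overnight and treated with 1 µM for 24–48 h, with drug-free controls. Cells were lysed for 30 min on ice in 350 mM NaCl, 20 mM Tris-HCl pH 7.4, 2 mM MgCl2, 1 mM DTT and 0.5% NP-40. DNA was phenol-chloroform extracted, ethanol/sodium acetate precipitated, and run on a 1% agarose gel.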

In series [5] the test system is HCT-116. The series is described as follows: Induction of apoptosis in human HCT116 cells assessed as loss of DNA integrity at 1 uM after 24 to 48 hrs using Annexin V-FITC staining by flow cytometry. It is filed as functional, cell-based.
For series [6], the system named is Jurkat. Nature of the series: Cytotoxicity against human Jurkat cells after 72 hrs by MTT assay. In kind it is functional, cell-based. The procedure, abridged:
as §1

Series [7] deals with HCT-116. The series is described as follows: Induction of apoptosis in human HCT116 cells assessed as increase of hypodiploid nuclei at sub-G1 phase at 1 uM after 24 to 48 hrs […] by flow cytometry. In kind it is functional, cell-based. A digest of the protocol:
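HCT116 cells were seeded at 5×10^4 per well overnight, then exposed to 1 µM for 24–48 h at 37 °C with drug-free controls. Cells were washed in cold saline and lysed in 0.1% sodium citrate, 0.3% NP-40, 50 µg/ml RNase A and 10 µg/ml propidium iodide. Flow cytometry on FL2 gave the percentage of hypodiploid (sub-G1) nuclei.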

In series [8] the test system is MCF7. Nature of the series: Cytotoxicity against human MCF7 cells after 72 hrs by MTT assay. It is filed as functional, cell-based. The procedure, abridged: as §1
The subject of series [9] is PBL. Nature of the series: Cytotoxicity against human PBL cells after 72 hrs by MTT assay. It is filed as cell-based. The procedure, abridged: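 Lymphocytes were freshly isolated from peripheral blood of four healthy donors and pooled. 5×10^3 cells per well were treated with increasing concentrations in triplicate (DMSO stocks diluted in water) or 0.1% DMSO vehicle for 72 h. MTT was added for 2 h, then formazan dissolved in DMSO and read at 540 nm. IC50 was the concentration giving 50% viability relative to vehicle.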

Series [10] deals with HCT-116. The series is described as follows: Induction of apoptosis in p53 deficient human HCT116 cells at 1 uM after 24 to 48 hrs using Annexin V-FITC staining by flow cytometry. It is filed as functional, cell-based.
For series [11], the system named is Mel-Kor. The series is described as follows: Cytotoxicity against human Mel-Kor cells after 72 hrs by MTT assay. It is filed as functional, cell-based. A digest of the protocol: as §1
Series [12] deals with SK-BR-3. Nature of the series: Cytotoxicity against human SK-BR-3 cells after 72 hrs by MTT assay. In kind it is functional, cell-based. A digest of the protocol:
as §1

In series [13] the test system is SK-OV-3. The series is described as follows: Cytotoxicity against human SKOV3 cells after 72 hrs by MTT assay. In kind it is functional, cell-based. A digest of the protocol: as §1
Series [14] deals with HCT-116. Nature of the series: Induction of apoptosis in human HCT116 cells assessed as programmed cell death at 1 uM after 24 to 48 hrs using Annexin V-FITC staining by flow cytometry. In kind it is functional, cell-based. A digest of the protocol:
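HCT116 cells were plated at 5×10^4 per well overnight, given 1 µM for 24–48 h at 37 °C, 5% CO2 (controls without drug), washed with cold saline and harvested. One aliquot was stained with Annexin V-FITC per the manufacturer and analysed by flow cytometry.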

Activity calls are given as the source filed them. The calls are words filed in the database; no cut-off is given here.

Consider `Cn1cc([C+](c2cn(C)c3ccccc23)c2cn(C)c3ccccc23)c2ccccc21`, for which the IC50 in series [1] and in [2] was 3200 nM each time.

For `CCCCCCCCCCn1cc([C+](c2cn(CCCCCCCCCC)c3ccccc23)c2cn(CCCCCCCCCC)c3ccccc23)c2ccccc21`, the IC50 in series [1] is 12400 nM; in series [2] it was 16400 nM.

Consider `c1ccc2c([C+](c3c[nH]c4ccccc34)c3c[nH]c4ccccc34)c[nH]c2c1`, for which the concentration for half-maximal inhibition (IC50) in series [1] stood at 1600 nM; in series [2], 2300 nM.

Consider `CCn1cc([C+](c2cn(CC)c3ccccc23)c2cn(CC)c3ccccc23)c2ccccc21`, for which the IC50 amounted to 200 nM in series [1] and 1300 nM in [2].

For the compound `CCCn1cc([C+](c2cn(CCC)c3ccccc23)c2cn(CCC)c3ccccc23)c2ccccc21`, the values for the IC50 in series [1] and in series [2] were 200 nM and 1000 nM, respectively.

Turning to `CCCCCCn1cc([C+](c2cn(CCCCCC)c3ccccc23)c2cn(CCCCCC)c3ccccc23)c2ccccc21`, the half-inhibitory concentration (IC50) in series [1] was found to be 74 nM; in [2] it was 300 nM.

On to `CCCCCn1cc([C+](c2cn(CCCCC)c3ccccc23)c2cn(CCCCC)c3ccccc23)c2ccccc21`, for which the result in series [3], in [4], in series [5], in series [6], in series [7] and in series [8] was Active. Moreover, the outcome in series [10], in series [11], in [12], in series [13] and in series [14] was Active. The Activity result in [9] is on record as “Non-toxic”. For the same compound, the half-maximal inhibitory concentration (IC50) in [1] worked out at 50 nM; in series [2], 150 nM.

As for `c1ccc(Cn2cc([C+](c3cn(Cc4ccccc4)c4ccccc34)c3cn(Cc4ccccc4)c4ccccc34)c3ccccc32)cc1`, the values for the half-inhibitory concentration (IC50) in [1] and in [2] were 9300 nM and 15000 nM, respectively.

Consider `CCCCn1cc([C+](c2cn(CCCC)c3ccccc23)c2cn(CCCC)c3ccccc23)c2ccccc21`, for which the half-inhibitory concentration (IC50) in series [1] turned out to be 90 nM; in series [2] it was 300 nM.
